Source: PubChem BioAssay
CSN deneddyl inh: blocks human CSN-mediated cullin deneddylation; Q92905; Purified CSN, SCF-Nedd8-OG deneddylation, fluorescence polarization; inhibition, % at 12.5 µM; 0.38% of 360,000 active; AID 651999;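 active = pattern-corrected inhibition above about 35%, with an unprinted fluorescence ratio check between 0.5 and 1.5, limit read from the data, passing the limit was not always enough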;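 also: 0% = enzyme with substrate and 100% = substrate without enzyme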
Target sequence (Q92905 whole entry, looked up, one chain of several): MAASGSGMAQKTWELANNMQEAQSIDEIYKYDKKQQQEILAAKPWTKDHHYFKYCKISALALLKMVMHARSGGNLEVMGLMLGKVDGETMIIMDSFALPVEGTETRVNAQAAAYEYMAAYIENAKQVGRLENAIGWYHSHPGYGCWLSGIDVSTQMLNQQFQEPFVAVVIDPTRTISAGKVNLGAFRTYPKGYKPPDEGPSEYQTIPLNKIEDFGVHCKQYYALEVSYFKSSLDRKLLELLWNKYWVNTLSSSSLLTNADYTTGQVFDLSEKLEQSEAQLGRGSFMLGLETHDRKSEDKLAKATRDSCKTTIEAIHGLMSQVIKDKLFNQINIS
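Assay system: purified human Csn5 enzyme expressed in HEK293T cells; measure: % inhibition; also added: SCFSkp2-Nedd8OG substrate at 10 nM final; technique: fluorescence polarization; times: reaction 90 min, room temperature; medium: Tris buffer pH 7.5, NaCl, DTT, Tween-20, trehalose, ovalbumin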
HNF4A DNA FP: change in binding of human HNF4 alpha to DNA; activity change, % at 10 µM; 0.3% of 360,000 active; P41235; HNF4a-FITC DNA binding, fluorescence polarization, 1 h; in the data active = activity change above about 30%, passing the limit was not always enough
IDE inh: cellular human IDE inhibition; P14735; HEK cells, FAbetaB cleavage, fluorescence polarization; inhibition, % at 5.59 µM; 0.41% of 320,000 active;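 active = percent inhibition above the average of all tested compounds plus 3 SD, set per screening campaign, cut at about 16% in these data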;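 also: IDE supplied by intact live HEK cells; FP after avidin binding of uncleaved biotin substrate so inhibition keeps polarization high; 0% = DMSO wells and 100% = 60 µM reference IDE inhibitor Ii1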
IDE cell activ: activators of human insulin-degrading enzyme in cells. P14735. HEK cells, FAbeta-B cleavage, fluorescence polarization; 0% vehicle, 100% cell-free pure enzyme wells. activation, % at 5.96 µM. 0.073% of 340,000 active;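 active = activation above the mean of all tested compounds plus 3 SD, set per screening campaign, cut at about 17% in these data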
TPT1 inhibitor: C. albicans TPT1 enzyme inhibition; recombinant caTPT1, FP RNA substrate dephosphorylation; inhibition, % at 5 µM; AID 1962; 0.81% of 300,000 active;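 active = inhibition above the mean of all tested compounds plus 3 SD, set per screening campaign, cut at about 24% in these data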;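 also: plate controls were DMSO alone for no effect and ferristatin control at 100 nM for full effect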
TPT1 inh confirm: TPT1 (C. albicans) inhibition, confirmation. shares compounds with TPT1 inhibitor. recombinant caTPT1, fluorescence polarization, RNase T1 coupled. inhibition, % at 5 µM. 74% of 2,400 active;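 active = inhibition above the primary screen limit, the mean inhibition of all tested compounds plus 3 SD, cut at about 25% in these data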
RNase T1 inh: counter-screen for TPT1 inhibitors: inhibitors of Aspergillus oryzae RNase T1 | shares compounds with TPT1 inhibitor | RNase T1 cleavage, fluorescence polarization, 1536-well | 83% of 2,400 active | inhibition, % at 5 µM;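 active = inhibition above the solvent-only control well mean plus 3 SD, limit set per screening run, cut at about 23% in these data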;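 also: plate controls were DMSO wells with enzyme for no effect and wells without RNase T1 for full effect; inhibitors block cleavage so intact labeled substrate keeps polarization high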
Target sequence (P00651 whole entry, looked up): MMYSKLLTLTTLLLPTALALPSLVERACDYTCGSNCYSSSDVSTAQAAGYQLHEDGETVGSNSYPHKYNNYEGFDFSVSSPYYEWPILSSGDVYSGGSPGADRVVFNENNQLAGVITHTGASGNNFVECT
Numbers without * were called inactive; . = not tested or not shown. This is a sample that favours compounds with a hit; in the whole collection about 1.4% have one here.

SMILES	CSN deneddyl inh	HNF4A DNA FP	IDE inh	IDE cell activ	TPT1 inhibitor	TPT1 inh confirm	RNase T1 inh
CC(=O)NC(=S)c1c(N)n(Cc2ccccc2)c(=O)n(C)c1=O	.	.	7	.	38*	32*	43*
O=C1NC(Cc2ccc(O)cc2)c2nc3ccc(Br)cc3c(=O)n2-c2ncccc21 (stereo not drawn)	2	4	.	.	.	.	.
O=C(CSc1nc2ccccc2s1)c1cc2ccccc2o1	-2	3	11	-5	56*	16	25*
O=C(O)c1ccc(-c2ccc(/C=c3/sc4nc5ccccc5n4c3=O)o2)cc1Cl	107*	57*	4	-1	49*	120*	122*
COc1ccc(N2C(=O)c3ccccc3NC(=O)C2C(=O)NCC(C)C)cc1 (stereo not drawn)	2	1	.	.	.	.	.
Cc1cccc2cc(/C=N/Nc3ccc(C(=O)O)cc3)c(Cl)nc12	4	11	3	-8	25*	42*	54*
O=C(Nc1cccc2nsnc12)c1ccc(-c2cccc(Cl)c2)o1	21	27	-3	1	31*	30*	38*
c1cc2c3c(cccc3c1)NC1(CCCCCC1)N2	2	7	-3	11	-3	.	.
Cc1cc(C(=O)OCC(=O)c2ccc(Br)s2)c(C)o1	.	.	0	.	30*	6	10
Cc1cc(-c2cccs2)c2c(N)c(C(=O)c3ccc4c(c3)OCO4)sc2n1	15	33	5	-1	37*	58*	67*
CCOC(=O)c1ccc2c(c1)nc(SCC(=O)c1cc3ccccc3o1)n2CC	3	4	2	1	33*	15	24*
CC(C)(C)C(c1nc2ccccc2[nH]1)n1c(-c2ccsc2)nc2ccccc21 (stereo not drawn)	1	-3	.	.	.	.	.
Nc1ccccc1SCC(=O)N1CCc2ccccc21	7	-2	-3	4	-3	.	.
Cc1cc(C=C2C(=O)c3ccccc3C2=O)c(C)n1-c1ccc(C(=O)O)cc1	24	3	4	-1	27*	35*	47*
CCCCCCCCC(c1nc2ccccc2[nH]1)N1CCN=C1c1cc2ccccc2[nH]1 (stereo not drawn)	13	0	.	.	.	.	.
Cn1cc(CNCc2ccccc2OCC(O)CN2CCc3ccccc3C2)cn1 (stereo not drawn)	-6	3	3	1	26*	9	12
C/C(=N\NC(=O)CN1CCN(Cc2ccccc2)CC1)c1ccncc1	3	4	0	3	0	.	.
CCCNc1c(NC(=O)c2cccs2)c(=O)oc2ccccc12	0	1	2	5	-2	.	.
CC1=C(C(=O)c2ccccc2)C(c2ccc(O)cc2)NC(=S)N1 (stereo not drawn)	0	-3	9	1	-1	.	.
O=C1N/C(=C/c2ccc(N3CCOCC3)o2)C(=O)N1c1ccccc1	-1	112	9	-4	70*	150*	148*
Nc1ccc(/C=C/C(=O)c2ccco2)cc1	17	13	15	-11	73*	81*	92*
CC(C)c1cccc(-c2csc(C(C)(O)c3cccc(F)c3)n2)c1 (stereo not drawn)	3	1	.	.	.	.	.
CC1=[N+](C)N(c2ccccc2)C(=O)C1N=Cc1c(Cl)cccc1Cl (stereo not drawn)	-1	1	-6	4	133*	7	11
O=C(O)CSc1ncnc2scc(-c3ccc(Br)cc3)c12	3	2	-2	-6	35*	46*	55*
O=C(CCn1c(=S)[nH]c2ccccc2c1=O)Nc1cccc(Cl)c1	0	-2	-7	3	-2	.	.
SMILES	CSN deneddyl inh	HNF4A DNA FP	IDE inh	IDE cell activ	TPT1 inhibitor	TPT1 inh confirm	RNase T1 inh
COC(=O)C(=O)C/C(=N/Nc1ncnc2ccccc12)c1ccc(Cl)cc1	4	4	2	0	58*	13	18
O=S1(=O)N[C@@H](Cc2ccccc2)COc2cccc(N3CCN(Cc4ccccc4F)CC3)c21	-2	-3	.	.	.	.	.
CCn1c(O)c(C=Nc2ccccc2)sc1=S	.	.	3	.	25*	22	28*
CCN(CC(=O)Nc1ccc(NC(C)=O)cc1)C(=O)CSCc1c(C)noc1C	3	4	6	4	3	.	.
O=c1cc(COc2ccc(Cl)c(Cl)c2)nc2sccn12	8	-4	-1	1	-2	.	.
CC(=O)Oc1ccc(C(=O)Nc2ccccc2C(=O)N2CCCC2)cc1	0	1	5	3	49*	4	8
CC1=C(C#N)C(=O)N(C2CCS(=O)(=O)C2)C(=O)/C1=C\c1ccco1 (stereo not drawn)	.	.	8	.	74*	85*	10
O=C(/C=C/c1ccco1)N1CCC(Cc2ccccc2)CC1	19	-11	6	6	131*	2	2
COC(=O)[C@@]12C[C@@H](CC(=O)N3CCCC3)C(=O)N(Cc3ccco3)C1=CCC(C)(C)C2	0	0	.	.	.	.	.
CCOc1cc(/C=C2/SC(=S)N(CC(=O)O)C2=O)ccc1OC(=O)c1cccs1	7	13	8	-1	1	.	.
C(=C\c1ccccc1)/CN1CCN(C(c2ccccc2)c2nnnn2Cc2ccccc2)CC1 (stereo not drawn)	-1	-4	.	.	.	.	.
CS(=O)(=O)c1ccc2nc(NC(=O)Nc3ccc(Cl)cc3)sc2c1	5	6	5	-2	-1	.	.
O=[N+]([O-])c1ccc(N/N=C/c2ccccc2)c(F)c1	3	12	14	-14	27*	44*	54*
COc1ccccc1C(=O)NC(=O)COC(=O)CN1C(=O)NC2(CCCCC2C)C1=O (stereo not drawn)	-1	2	-7	2	0	.	.
CCc1cc(=O)oc2cc(OCC(=O)N3CCC(C(N)=O)CC3)ccc12	-2	-2	3	1	-5	.	.
O=C(CC[C@H]1O[C@@H](n2ccc(=O)[nH]c2=O)[C@H](O)[C@@H]1O)NCCCc1ccccc1	0	5	.	.	.	.	.
CC(C)(C)C(=O)c1c(N)[nH]c(C(=O)c2ccccc2)c1-c1c(F)cccc1F	-6	3	.	.	.	.	.
CN(C)/N=C/C=C1\CCC/C(=C/c2cccs2)C1=O	15	34	6	-1	49*	56*	66*
CCn1c(-c2cc(-c3cc(OC)ccc3OC)nc3ccccc23)n[nH]c1=S	-1	1	7	-7	-3	.	.
Cn1c(C(=O)NC2CCCCC2)cc2c(=O)n(C)c3ccccc3c21	3	2	-1	-7	67*	2	1
Cc1cc(O)c(C(=O)/C=C/c2ccc(Cl)cc2)c(=O)o1	19	7	4	-2	36*	10	13
